From ChEMBL document CHEMBL4689842, “EUbOPEN Chemogenomics Library wave 1” (2021)

Test system: HEK-293T
Assay: Multiplex assay against HEK293T;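 as to Population Tubulin-Different-Phenotype (%): share of the cells with healthy nuclei that show this phenotype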
Assay type: toxicity, cell-based
Settings: human
Outline: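 Live cells carried four stains from seeding: Hoechst33342, BioTracker Green Microtubule Cytoskeleton Dye, MitoTracker Red and Annexin V Alexa Fluor 680. They were imaged on a CQ1 microscope at 37°C and 5% CO2 after compound addition. Using CellPathfinder machine-learning gating, cells were split into Hoechst high-intensity objects or normal cells, normal cells into healthy, pyknosed or fragmented nuclei, and pyknosed cells into mitotic or apoptotic; tubulin, mitochondrial-mass and membrane-permeability phenotypes are per cents of healthy-nucleus cells.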

[1] = 12 h, 1 µM, compound concentration 1 uM, replicate 1
[2] = 12 h, 1 µM, compound concentration 1 uM, replicate 2
[3] = 12 h, 10 µM, compound concentration 10 uM, replicate 1
[4] = 12 h, 10 µM, compound concentration 10 uM, replicate 2
[5] = 24 h, 1 µM, compound concentration 1 uM, replicate 1
[6] = 24 h, 1 µM, compound concentration 1 uM, replicate 2
[7] = 24 h, 10 µM, compound concentration 10 uM, replicate 1
[8] = 24 h, 10 µM, compound concentration 10 uM, replicate 2
[9] = 48 h, 1 µM, compound concentration 1 uM, replicate 1
[10] = 48 h, 1 µM, compound concentration 1 uM, replicate 2
[11] = 48 h, 10 µM, compound concentration 10 uM, replicate 1
[12] = 48 h, 10 µM, compound concentration 10 uM, replicate 2

C[C@@H](Oc1cc(-n2cnc3ccc(CN4CCN(C)CC4)cc32)sc1C(N)=O)c1ccccc1C(F)(F)F [GSK-461364]
Population Apoptotic (%) [1]: 62%
Population Fragmented Nuclei (%) [1]: 14%
Population Healthy Nuclei (%) [1]: 19%
Population Hoechst High Intensity Objects (%) [1]: 17%
Population Membrane Permeable-Phenotype (%) [1]: 5%
Population Mitochondria Different-Phenotype (%) [1]: 98%
Population Mitotic Cells (%) [1]: 37%
Population Normal (%) [1]: 82%
Population Pyknosed Nuclei (%) [1]: 65%
Population Tubulin-Different-Phenotype (%) [1]: 96%
Total Cell Count [1]: 322
Population Apoptotic (%) [2]: 27%
Population Fragmented Nuclei (%) [2]: 10%
Population Healthy Nuclei (%) [2]: 33%
Population Hoechst High Intensity Objects (%) [2]: 4%
Population Membrane Permeable-Phenotype (%) [2]: 20%
Population Mitochondria Different-Phenotype (%) [2]: 60%
Population Mitotic Cells (%) [2]: 72%
Population Normal (%) [2]: 95%
Population Pyknosed Nuclei (%) [2]: 56%
Population Tubulin-Different-Phenotype (%) [2]: 71%
Total Cell Count [2]: 142
Population Apoptotic (%) [3]: 80%
Population Fragmented Nuclei (%) [3]: 16%
Population Healthy Nuclei (%) [3]: 11%
Population Hoechst High Intensity Objects (%) [3]: 22%
Population Membrane Permeable-Phenotype (%) [3]: 7%
Population Mitochondria Different-Phenotype (%) [3]: 100%
Population Mitotic Cells (%) [3]: 19%
Population Normal (%) [3]: 77%
Population Pyknosed Nuclei (%) [3]: 71%
Population Tubulin-Different-Phenotype (%) [3]: 74%
Total Cell Count [3]: 294
Population Apoptotic (%) [4]: 66%
Population Fragmented Nuclei (%) [4]: 11%
Population Healthy Nuclei (%) [4]: 14%
Population Hoechst High Intensity Objects (%) [4]: 10%
Population Membrane Permeable-Phenotype (%) [4]: 12%
Population Mitochondria Different-Phenotype (%) [4]: 75%
Population Mitotic Cells (%) [4]: 33%
Population Normal (%) [4]: 89%
Population Pyknosed Nuclei (%) [4]: 73%
Population Tubulin-Different-Phenotype (%) [4]: 62%
Total Cell Count [4]: 187
Population Apoptotic (%) [5]: 66%
Population Fragmented Nuclei (%) [5]: 14%
Population Healthy Nuclei (%) [5]: 22%
Population Hoechst High Intensity Objects (%) [5]: 16%
Population Membrane Permeable-Phenotype (%) [5]: 0%
Population Mitochondria Different-Phenotype (%) [5]: 98%
Population Mitotic Cells (%) [5]: 33%
Population Normal (%) [5]: 83%
Population Pyknosed Nuclei (%) [5]: 62%
Population Tubulin-Different-Phenotype (%) [5]: 96%
Total Cell Count [5]: 321
Population Apoptotic (%) [6]: 38%
Population Fragmented Nuclei (%) [6]: 8%
Population Healthy Nuclei (%) [6]: 43%
Population Hoechst High Intensity Objects (%) [6]: 3%
Population Membrane Permeable-Phenotype (%) [6]: 12%
Population Mitochondria Different-Phenotype (%) [6]: 54%
Population Mitotic Cells (%) [6]: 61%
Population Normal (%) [6]: 96%
Population Pyknosed Nuclei (%) [6]: 47%
Population Tubulin-Different-Phenotype (%) [6]: 75%
Total Cell Count [6]: 154
Population Apoptotic (%) [7]: 81%
Population Fragmented Nuclei (%) [7]: 26%
Population Healthy Nuclei (%) [7]: 10%
Population Hoechst High Intensity Objects (%) [7]: 25%
Population Membrane Permeable-Phenotype (%) [7]: 4%
Population Mitochondria Different-Phenotype (%) [7]: 100%
Population Mitotic Cells (%) [7]: 18%
Population Normal (%) [7]: 74%
Population Pyknosed Nuclei (%) [7]: 63%
Population Tubulin-Different-Phenotype (%) [7]: 45%
Total Cell Count [7]: 298
Population Apoptotic (%) [8]: 86%
Population Fragmented Nuclei (%) [8]: 12%
Population Healthy Nuclei (%) [8]: 25%
Population Hoechst High Intensity Objects (%) [8]: 5%
Population Membrane Permeable-Phenotype (%) [8]: 0%
Population Mitochondria Different-Phenotype (%) [8]: 97%
Population Mitotic Cells (%) [8]: 13%
Population Normal (%) [8]: 94%
Population Pyknosed Nuclei (%) [8]: 62%
Population Tubulin-Different-Phenotype (%) [8]: 63%
Total Cell Count [8]: 207
Population Apoptotic (%) [9]: 66%
Population Fragmented Nuclei (%) [9]: 22%
Population Healthy Nuclei (%) [9]: 18%
Population Hoechst High Intensity Objects (%) [9]: 22%
Population Membrane Permeable-Phenotype (%) [9]: 2%
Population Mitochondria Different-Phenotype (%) [9]: 95%
Population Mitotic Cells (%) [9]: 33%
Population Normal (%) [9]: 77%
Population Pyknosed Nuclei (%) [9]: 59%
Population Tubulin-Different-Phenotype (%) [9]: 97%
Total Cell Count [9]: 325
Population Apoptotic (%) [10]: 67%
Population Fragmented Nuclei (%) [10]: 10%
Population Healthy Nuclei (%) [10]: 60%
Population Hoechst High Intensity Objects (%) [10]: 2%
Population Membrane Permeable-Phenotype (%) [10]: 6%
Population Mitochondria Different-Phenotype (%) [10]: 53%
Population Mitotic Cells (%) [10]: 32%
Population Normal (%) [10]: 97%
Population Pyknosed Nuclei (%) [10]: 28%
Population Tubulin-Different-Phenotype (%) [10]: 76%
Total Cell Count [10]: 191
Population Apoptotic (%) [11]: 77%
Population Fragmented Nuclei (%) [11]: 27%
Population Healthy Nuclei (%) [11]: 4%
Population Hoechst High Intensity Objects (%) [11]: 26%
Population Membrane Permeable-Phenotype (%) [11]: 11%
Population Mitochondria Different-Phenotype (%) [11]: 100%
Population Mitotic Cells (%) [11]: 22%
Population Normal (%) [11]: 73%
Population Pyknosed Nuclei (%) [11]: 68%
Population Tubulin-Different-Phenotype (%) [11]: 55%
Total Cell Count [11]: 287
Population Apoptotic (%) [12]: 79%
Population Fragmented Nuclei (%) [12]: 12%
Population Healthy Nuclei (%) [12]: 31%
Population Hoechst High Intensity Objects (%) [12]: 10%
Population Membrane Permeable-Phenotype (%) [12]: 0%
Population Mitochondria Different-Phenotype (%) [12]: 98%
Population Mitotic Cells (%) [12]: 20%
Population Normal (%) [12]: 89%
Population Pyknosed Nuclei (%) [12]: 55%
Population Tubulin-Different-Phenotype (%) [12]: 56%
Total Cell Count [12]: 204
